Source: ChEMBL document CHEMBL4665630, “Synthesis and biological evaluation of anthraquinone derivatives as allosteric phosphoglycerate mutase 1 inhibitors for cancer treatment” (Eur J Med Chem, 2019)
The source made the active and inactive calls. No cut-off for these calls is given here.

Key:
[1] = target: Phosphoglycerate mutase 1 (Homo sapiens, UniProt P18669); test: Inhibition of human recombinant PGAM1 by measuring decrease in OD by enzyme based assay
How it was run: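 C-terminal His6-tagged PGAM1, Ni-NTA purified, 4.6 nM, preincubated with inhibitor in DMSO; coupled enolase/pyruvate kinase M2/LDH system in 100 mM Tris-HCl, 100 mM KCl, 5 mM MgCl2, 1 mM ADP, 0.2 mM NADH, 4 mM 3PG; NADH loss read at 340 nm. Counter-screen without PGAM1 using 4 mM 2PG. Mean ± s.d., n=3.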

NCI-H1299 [2] = test: Antiproliferative activity against human H1299 cells assessed as reduction in cell viability measured after 72 hrs by MTT assay; type: functional, cell-based; settings: NCI-H1299, 72 h
How it was run: (§1)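 Cells grown in RPMI-1640 (H1299, PC9) or F-12K (A549) with 10% FBS and penicillin/streptomycin; 2000 H1299 or A549 or 1000 PC9 cells per well, attached 24 h, exposed to inhibitor 72 h; MTT 0.5 mg/mL for 4 h, absorbance at 570 nm; mean ± s.d., n=3.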

A549 = test: Antiproliferative activity against human A549 cells assessed as reduction in cell viability measured after 72 hrs by MTT assay; type: functional, cell-based; settings: A549, 72 h; how it was run: as §1
PC-9 = test: Antiproliferative activity against human PC-9 cells assessed as reduction in cell viability measured after 72 hrs by MTT assay; type: functional, cell-based; settings: PC-9, 72 h; how it was run: as §1
NCI-H1299 [3] = test: Inhibition of oxidative phosphorylation in human NCI-H1299 cells assessed as decrease in spare capacity at 10 to 20 uM pretreated for 12 hrs in presence of glucose/2-DG and oligomycin by […]; type: functional, cell-based; settings: dose microM 10-20, time 12.0 hrs
How it was run: (§2)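 H1299 cells, 10,000 per well, exposed to 10 or 20 µM or PBS for 12 h, then Seahorse XF96. Glycolysis stress: glucose 10 mM, oligomycin 1 µM, 2-DG 50 mM (ECAR). Mito stress: oligomycin 1 µM, FCCP 1 µM, rotenone/antimycin A 0.5 µM (OCR). Normalised to cell number; triplicates, mean ± s.d.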

[4] = […] xenografted with human NCI-H1299 cells assessed as kidney histology at 100 mg/kg, ip qd upto 8 days by haematoxylin and eosin staining-based light microscopic analysis; type: organism-based; settings: in vivo, 192 h, time <=8 day
How it was run: (§3)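 Nude mice (male, 4–6 weeks) given 5×10^6 H1299 cells in PBS subcutaneously at both flanks; at ~200 mm³ randomised to vehicle or 100 mg/kg i.p. once daily; volume (L×W×W)×π/6, body weight tracked; terminal tumour weights, Ki67 IHC on tumours, H&E of kidney and liver; mean ± s.e.m., unpaired t-test.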

[5] = Half life in ICR mouse at 100 mg/kg, ip measured upto 24 hrs by LC-MS analysis; type: ADME, organism-based; settings: in vivo
How it was run: (§4)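 Male ICR mice, single intraperitoneal 100 mg/kg in 7% DMSO/7% Cremophor EL/86% PBS; heparinised blood at 0.25, 0.5, 1, 2, 4, 6, 10, 24 h; plasma extracted with methanol, quantified by HPLC against a standard curve (water/methanol with 0.1% TFA gradient); n = 3 animals per time point.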

[6] = Apparent oral clearance in ICR mouse at 100 mg/kg, ip measured upto 24 hrs by LC-MS analysis; type: ADME, organism-based; settings: in vivo; how it was run: as §4
[7] = Toxicity in nude mouse xenografted with human NCI-H1299 cells assessed as kidney and liver histology at 100 mg/kg, ip qd upto 8 days by haematoxylin and eosin staining-based light microscopic analysis; settings: in vivo, 192 h
[8] = Cmax in ICR mouse at 100 mg/kg, ip measured upto 24 hrs by LC-MS analysis; type: ADME, organism-based; set-up: route intraperitoneal, dose 100 mg/kg, time <=24; settings: in vivo; how it was run: as §4
[9] = Toxicity in nude mouse xenografted with human NCI-H1299 cells assessed as body weight loss at 100 mg/kg, ip qd upto 8 days; settings: in vivo, 192 h
NCI-H1299 [10] = test: Inhibition of oxidative phosphorylation in human NCI-H1299 cells assessed as decrease in maximal respiration at 10 to 20 uM pretreated for 12 hrs in presence of glucose/2-DG and oligomycin by […]; type: functional, cell-based; settings: dose microM 10-20, time 12.0 hrs; how it was run: as §2
NCI-H1299 [11] = test: Inhibition of oxidative phosphorylation in human NCI-H1299 cells assessed as decrease in basal respiration at 10 to 20 uM pretreated for 12 hrs in presence of glucose/2-DG and oligomycin by […] assay; type: functional, cell-based; settings: dose microM 10-20, time 12.0 hrs; how it was run: as §2
[12] = AUC (0 to infinity) in ICR mouse at 100 mg/kg, ip measured upto 24 hrs by LC-MS analysis; type: ADME, organism-based; set-up: route intraperitoneal, dose 100 mg/kg, time <=24; settings: in vivo; how it was run: as §4
NCI-H1299 [13] = test: Inhibition of anaerobic glycolysis in human NCI-H1299 cells assessed as decrease in glycolytic reserve pretreated for 12 hrs in presence of glucose/2-DG and oligomycin by […]; type: functional, cell-based; how it was run: as §2
NCI-H1299 [14] = test: Antitumor activity against human NCI-H1299 cells xenografted in nude mouse assessed as tumor volume at 100 mg/kg,qd ip measured upto 8 days relative to control; settings: time day <=8
NCI-H1299 [15] = test: Inhibition of glucose metabolism in human H1299 cells assessed as reduction in ATP level at 10 to 20 uM; type: functional, cell-based; settings: dose microM 10-20
NCI-H1299 [16] = test: Inhibition of anaerobic glycolysis in human NCI-H1299 cells assessed as decrease in glycolytic capacity pretreated for 12 hrs in presence of glucose/2-DG and oligomycin by […] assay; type: functional, cell-based; how it was run: as §2
NCI-H1299 [17] = test: Inhibition of oxidative phosphorylation in human NCI-H1299 cells assessed as decrease in oxygen consumption rate at 10 to 20 uM pretreated for 80 mins in presence of glucose/2-DG and oligomycin by seahorse XF24 extracellular flux analyzer assay; type: functional, cell-based; settings: dose microM 10-20, time 80.0 min
NCI-H1299 [18] = test: Induction of ROS production in human H1299 cells using carboxy-H2DCFDA at 10 to 20 uM incubated for 24 hrs by FACS analysis; type: functional, cell-based; settings: dose microM 10-20
How it was run: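 H1299 cells, 2×10^5 per well, loaded 24 h after seeding with 12.5 µM carboxy-H2DCFDA for 60 min after PBS wash; harvested and analysed by flow cytometry, excitation 490/emission 530 nm.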

[19] = Apparent oral volume of distribution in ICR mouse at 100 mg/kg, ip measured upto 24 hrs by LC-MS analysis; type: ADME, organism-based; settings: in vivo; how it was run: as §4
[20] = target: 5'-AMP-activated protein kinase catalytic subunit alpha-2 (Homo sapiens) (UniProt P54646); test: Activation of AMPK in human H1299 cells assessed as increase in AMPK phosphorylation at 10 to 20 uM by Western blot analysis; type: cell-based; settings: NCI-H1299, filed as activator, dose microM 10-20
[21] = AUC (0 to 24 hrs) in ICR mouse at 100 mg/kg, ip measured upto 24 hrs by LC-MS analysis; type: ADME, organism-based; set-up: route intraperitoneal, dose 100 mg/kg, time <=24; settings: in vivo; how it was run: as §4
[22] = Tmax in ICR mouse at 100 mg/kg, ip measured upto 24 hrs by LC-MS analysis; type: ADME, organism-based; settings: in vivo; how it was run: as §4
NCI-H1299 [23] = test: Antitumor activity against human NCI-H1299 cells xenografted in ICR mouse assessed as tumor weight at 100 mg/kg,qd ip upto 8 days relative to control; type: functional, organism-based; settings: nude, time day <=8, in the assay text read “nude mouse” for “ICR mouse”; how it was run: as §3
NCI-H1299 [24] = test: Reduction in lactate production in human H1299 cells at 10 to 20 uM incubated for 24 hrs colorimetry based lactate assay; type: functional, cell-based; settings: dose microM 10-20
How it was run: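 Cells grown overnight at 37 °C; at 50% confluence switched to phenol red-free, serum-free RPMI for 1 h at 37 °C; medium lactate measured colorimetrically with a kit, normalised to microscope cell counts.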

NCI-H1299 [25] = test: Inhibition of anaerobic glycolysis in human NCI-H1299 cells assessed as decrease in extracellular acidification rate at 10 to 20 uM pretreated for 12 hrs in presence of glucose/2-DG and oligomycin by seahorse XF96 extracellular flux analyzer assay; settings: dose microM 10-20, time 12 h
NCI-H1299 [26] = test: Inhibition of anaerobic glycolysis in human NCI-H1299 cells assessed as decrease in glycolysis rate pretreated for 12 hrs in presence of glucose/2-DG and oligomycin by […]; type: functional, cell-based; how it was run: as §2

Sequence of Phosphoglycerate mutase 1 (P18669 whole entry): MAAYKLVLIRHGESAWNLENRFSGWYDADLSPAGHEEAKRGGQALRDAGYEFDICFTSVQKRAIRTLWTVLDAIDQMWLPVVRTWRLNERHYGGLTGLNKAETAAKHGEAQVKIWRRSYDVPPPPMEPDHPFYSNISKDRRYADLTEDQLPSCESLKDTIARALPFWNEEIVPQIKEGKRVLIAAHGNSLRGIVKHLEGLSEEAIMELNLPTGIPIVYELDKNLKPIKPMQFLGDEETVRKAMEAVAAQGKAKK
Sequence of 5'-AMP-activated protein kinase catalytic subunit alpha-2 (Homo sapiens) (P54646 whole entry, looked up): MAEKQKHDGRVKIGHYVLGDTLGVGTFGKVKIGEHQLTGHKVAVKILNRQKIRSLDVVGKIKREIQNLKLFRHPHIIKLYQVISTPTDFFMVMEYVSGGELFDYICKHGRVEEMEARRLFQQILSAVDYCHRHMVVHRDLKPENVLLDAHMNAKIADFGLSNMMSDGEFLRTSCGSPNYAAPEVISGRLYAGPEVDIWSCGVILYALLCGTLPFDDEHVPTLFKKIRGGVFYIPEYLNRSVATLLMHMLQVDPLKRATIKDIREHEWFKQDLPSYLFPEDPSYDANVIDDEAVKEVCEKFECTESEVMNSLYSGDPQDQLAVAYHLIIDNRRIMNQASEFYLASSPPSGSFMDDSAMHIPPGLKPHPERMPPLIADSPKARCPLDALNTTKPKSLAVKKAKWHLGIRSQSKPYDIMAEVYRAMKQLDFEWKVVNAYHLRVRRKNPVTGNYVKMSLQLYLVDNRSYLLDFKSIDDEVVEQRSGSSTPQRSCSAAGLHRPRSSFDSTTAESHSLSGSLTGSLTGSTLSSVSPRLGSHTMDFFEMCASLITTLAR

Molecule `COc1ccc(S(=O)(=O)Nc2cc3c(c(O)c2O)C(=O)c2ccccc2C3=O)cc1OC` has an IC50 [1] of 2.81 µM and an IC50 (NCI-H1299 [2]) of 26.7 µM.

`O=C1c2ccccc2C(=O)c2c1cc(NS(=O)(=O)c1ccc(F)c(C(F)(F)F)c1)c(O)c2O` gave an IC50 [1] of 0.63 µM and an IC50 (NCI-H1299 [2]) of 22.6 µM.

`O=C1c2ccccc2C(=O)c2c1cc(NS(=O)(=O)c1ccc(N3CCCCC3)cc1)c(O)c2O` showed an IC50 (A549) of 6.3 µM, an IC50 [1] of 0.33 µM and an IC50 (NCI-H1299 [2]) of 10 µM. It also gave an IC50 (PC-9) of 3 µM.

With `O=C1c2ccccc2C(=O)c2c1cc(NS(=O)(=O)c1ccc(-c3ccc(F)cc3)cc1)c(O)c2O` the IC50 (A549) was 12 µM, the IC50 [1] was 0.26 µM and the IC50 (NCI-H1299 [2]) was 6.2 µM. For the same molecule, the IC50 (PC-9) was 5.4 µM.

`O=C1c2ccccc2C(=O)c2c1cc(NS(=O)(=O)c1cccc3cccnc13)c(O)c2O` showed an IC50 [1] of 2.05 µM and an IC50 (NCI-H1299 [2]) of 47.6 µM.

For `O=C1c2ccccc2C(=O)c2c1cc(NS(=O)(=O)c1ccc3ccccc3c1)c(O)c2O`, the IC50 (A549) was greater than 100 µM, the IC50 [1] was 0.19 µM and the IC50 (NCI-H1299 [2]) was 8.7 µM. It also gave an IC50 (PC-9) of 4.7 µM.

In the case of `COc1ccc(S(=O)(=O)Nc2cc3c(c(O)c2O)C(=O)c2ccccc2C3=O)c(OC)c1`, the IC50 [1] is reported as 2.86 µM and the IC50 (NCI-H1299 [2]) is reported as 20 µM.

In the case of `O=C1c2ccccc2C(=O)c2c1cc(NS(=O)(=O)c1ccc(-c3ccccc3)cc1)c(O)c2O`, the inhibition (NCI-H1299 [3]) is reported as “Active”, the IC50 (A549) is reported as 10.3 µM and the Activity [4] is reported as “Non-Toxic”. It also gave an IC50 [1] of 0.25 µM, a half-life [5] of 4.28 h and a CL/F [6] of 0.193 mL/min. For the same molecule, the Activity [7] was “Non-Toxic”, the Cmax [8] was 131 µg/mL and the Activity [9] was “Non-Toxic”. The inhibition (NCI-H1299 [10]) was “Active”, the IC50 (NCI-H1299 [2]) was 6.4 µM and the inhibition (NCI-H1299 [11]) was “Active”. For the same molecule, the AUC(0-inf) [12] was 245 µg·h/mL, the inhibition (NCI-H1299 [13]) was “Dose-dependent effect” and the Activity (NCI-H1299 [14]) was “Active”. For the same molecule, the inhibition (NCI-H1299 [15]) was “Active”, the inhibition (NCI-H1299 [16]) was “Dose-dependent effect” and the inhibition (NCI-H1299 [17]) was “Active”. The Activity (NCI-H1299 [18]) was “Active”, the Vd/F [19] was 71.64 mL and the Activity [20] was “Active”. For the same molecule, the AUC(0-t) [21] was 239 µg·h/mL, the Tmax [22] was 0.25 h and the Activity (NCI-H1299 [23]) was “Active”. For the same molecule, the Activity (NCI-H1299 [24]) was “Active”, the inhibition (NCI-H1299 [25]) was “Dose-dependent effect” and the IC50 (PC-9) was 4.8 µM. The inhibition (NCI-H1299 [26]) was “Dose-dependent effect”.

In the case of `O=C1c2ccccc2C(=O)c2c1cc(NS(=O)(=O)c1ccccc1)c(O)c2O`, the IC50 [1] is reported as 1.5 µM and the IC50 (NCI-H1299 [2]) is reported as 21.3 µM.

Work on `O=C1c2ccccc2C(=O)c2c1cc(NS(=O)(=O)c1ccc(-c3ccc(Cl)cc3)cc1)c(O)c2O` yielded an IC50 (A549) of 6.8 µM, an IC50 [1] of 0.14 µM and an IC50 (NCI-H1299 [2]) of 6.3 µM. For the same molecule, the IC50 (PC-9) was 6.6 µM.

With `O=C1c2ccccc2C(=O)c2c1cc(NS(=O)(=O)c1ccc(Cl)s1)c(O)c2O` the IC50 (A549) was 12.2 µM, the IC50 [1] was 0.55 µM and the IC50 (NCI-H1299 [2]) was 17.7 µM. The IC50 (PC-9) was 16.1 µM.

For `CN(C)S(=O)(=O)Nc1cc2c(c(O)c1O)C(=O)c1ccccc1C2=O`, the IC50 [1] was greater than 10 µM.
